Assay results published in ChEMBL document CHEMBL1154704, “Synthesis, anti-HCV, antioxidant, and peroxynitrite inhibitory activity of fused benzosuberone derivatives” (Eur J Med Chem, 2010).
Converted amounts (≈) assume the structure as drawn.

How the values were obtained:
[1] = Inhibition of peroxynitrite-induced 3-nitrotyrosin formation by HPLC; format: functional
In short: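 Equimolar tyrosine and peroxynitrite with compound at increasing concentrations in 100 mM phosphate buffer pH 7.4, 37 °C for 15 min. Peroxynitrite stock quantified at 302 nm (ε 1670 cm⁻¹ M⁻¹), held on ice ≤30 min after thawing. 3-Nitrotyrosine measured by HPLC; control peroxynitrite plus tyrosine; mean ± SD of 3 independent experiments.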

[2] = system: Hepatitis C virus; test: Antiviral activity HCV in replicon cells assessed as inhibition of NS3-4A protease activity by RT-PCR; format: functional, Hepacivirus hominis
In short: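 Replicon cells seeded at 1×10⁴/well; next day incubated at 37 °C with serially diluted agents in DMEM + 2% FBS + 0.5% DMSO for the indicated period. Total RNA extracted, HCV RNA copy number by quantitative RT-PCR; five replicates per point; ribavirin control. Cytotoxicity by MTS viability in same settings; Huh-7 1×10⁴ or HepG2 4×10⁴ cells/well.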

[3] = system: Radical scavenging activity; test: Antioxidant activity assessed as DPPH radical scavenging activity by microplate reader assay; format: functional; design: concentration or dose not given beside the values
In short: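 Compounds or ascorbic acid standard added to DPPH radical in methanol, ratio 1:9; incubated dark 37 °C 30 min; absorbance decrease read at 515 nm on plate reader. Blank of DMSO plus DPPH; solvent control taken as 0% scavenging. Triplicate; reported as % decrease in DPPH absorbance, mean ± SD.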

| Structure (SMILES) | IC50 [1] | MIC [2] | Activity [3] |
| --- | --- | --- | --- |
| c1ccc2c(c1)CCCc1c[nH]nc1-2 | 277 µM | 6.22 µg/mL (≈ 33.8 µM) | 45.4% |
| CN(C)/C=C1\CCCc2ccccc2C1=O | 146 µM |  | 57.9% |
| Cc1c(C)c2c(c(C)c1O)CCC(C)(C(=O)O)O2 (configuration not stated) [TROLOX] | 58.4 µM |  |  |
| O=c1cc(-c2ccccc2)nc2n(-c3ccccc3)nc(-c3ccc4c(n3)-c3ccccc3CCC4)n12 | 349 µM | 1.15 µg/mL (≈ 2.39 µM) | 40% |
| c1ccc2c(c1)CCCc1cnc3nc4ccccc4n3c1-2 | 342 µM | 6 µg/mL (≈ 21 µM) | 28.2% |
| c1ccc2c(c1)CCCc1cnoc1-2 | 149 µM | 7.66 µg/mL (≈ 41.4 µM) | 44.1% |
| NC(=O)c1ncn([C@@H]2O[C@H](CO)[C@@H](O)[C@H]2O)n1 [RIBAVIRIN] |  | 16.1 µg/mL (≈ 66.1 µM) |  |
| CC(=O)c1cc2c(nc1C)-c1ccccc1CCC2 | 158 µM | 7.09 µg/mL (≈ 28.2 µM) | 37.2% |
| c1ccc2c(c1)CCCc1cnc3ncnn3c1-2 | 315 µM | 2.21 µg/mL (≈ 9.35 µM) | 27.7% |
| c1ccc2c(c1)CCCc1ccc(-c3ccc4ccccc4c3)nc1-2 | 170 µM | 5.98 µg/mL (≈ 18.6 µM) | 54.2% |
| CCOC(=O)c1cc2c(nc1C)-c1ccccc1CCC2 | 329 µM | 3.58 µg/mL (≈ 12.7 µM) | 54.4% |
| N#Cc1cc2c([nH]c1=O)-c1ccccc1CCC2 | 291 µM | 4.45 µg/mL (≈ 18.8 µM) | 27.4% |
| O=C1O[C@H]([C@@H](O)CO)C(O)=C1O |  |  | 79% |
